# PubChem BioAssay AID504382 (The Scripps Research Institute Molecular Screening Center, 2011)
# About 460 (18%) of roughly 2,500 compounds were called active.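 How the source made its calls: active means mean activation above a cutoff of low control average plus 3 SD from the earlier screen (cut at about 12% in these data); inactive means the rest.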 These entries were drawn from the full list.
# Experiment: compound fluorescence interference without thin filaments, confirmation, artefact control for cardiac RTF calcium sensitizer project, biochemical (AID 504382)
# Conditions: IANBD fluorescence interference counterscreen, buffer, EC20 Ca2+; at 7.2 µM; active compounds read high; scaled: EC20 calcium 0, EC100 calcium 100
# Method in brief: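 Technique: fluorescence, 480/540 nm / Medium: MOPS-based buffer with KCl, MgCl2, EGTA, NTA, DTT, pH 7.2 / Probe or stimulus: calcium at EC20 level, 0.472 mM final / Repeats: triplicate wells per compound / Times: 15 min compound exposure at 25 °C / Measure: compound fluorescence interference relative to control well signal range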
row,Structure (SMILES),fluorescence artifact activation
1,CC1=NN(c2ccc(Br)cc2)C(=O)/C1=C/c1ccc(-c2ccccc2C(=O)O)o1,0.09% (inactive)
2,Cc1nc([N+](=O)[O-])c(Br)n1CC(=O)c1ccc2ccccc2c1,0.15% (inactive)
3,CCN(CC)c1ccc(/C=C/C(=O)C2C(=O)C=C(C)OC2=O)cc1 (centres undefined),0.16% (inactive)
4,O=C1C(=Cc2ccco2)CCCC1=Cc1ccco1,6.25% (inactive)
5,NC(=S)Nc1c(Cl)cccc1Cl,-0.03% (inactive)
6,C=CCNc1nc2c(c(=O)[nH]c(=O)n2C)n1CCCc1ccccc1,-0.06% (inactive)
7,COc1ccccc1NC(=O)CC(=O)CSc1nnc(-c2ccc(C)cc2)n1-c1ccccc1,-0.03% (inactive)
8,COc1ccccc1NS(=O)(=O)c1cc(NC(=O)CCNC(C)=O)ccc1N1CCCCC1,0.74% (inactive)
9,Cc1ccc(S(=O)(=O)NCCCCCC(=O)Nc2ccccc2C)cc1,8.11% (inactive)
10,CCc1ccc(/C=C2/C(=O)N(C)C(=S)N2CC(=O)OC)s1,2.56% (inactive)
11,COc1ccc(-[n+]2c(C)cc(/C=C3\Sc4ccccc4N3C)cc2C)cc1,50.7% (active)
12,O=C(Nc1cc2c(cc1Br)OCCCO2)c1cccnc1,-0.06% (inactive)
13,CCOc1ccc2nc3cc(NCc4ccc(OC)cc4)ccc3c(N)c2c1,0.41% (inactive)
14,Cc1ccc(C(=O)NCC(=O)OCC(=O)N(CC(C)C)c2c(N)n(Cc3ccccc3)c(=O)[nH]c2=O)cc1,0.05% (inactive)
15,COc1cc(/C=C2\CC/C(=C\c3ccc(OCCO)c(OC)c3)C2=O)ccc1OCCO,0.12% (inactive)
16,CCOC(=O)C1(Cc2cccc(OC)c2)CCN(Cc2ccon2)CC1,1.14% (inactive)
17,COc1ccc2nc(-c3ccccn3)[nH]c2c1,20.2% (active)
18,CSC1=NSC2=NC(=O)/C(=C/c3coc4ccccc4c3=O)C(=N)N12,0.27% (inactive)
19,O=C(Oc1ccc2ccc(=O)oc2c1)c1cccs1,0.02% (inactive)
20,CCOC(=O)c1ccc(NC(=O)c2cc3c(C)nn(-c4ccccc4Cl)c3s2)s1,1.59% (inactive)
21,CC(C)NC(=O)/C(C#N)=C/c1ccc(N(C)C)o1,0.18% (inactive)
22,CC(C)CN1CCN(Cc2cccn2-c2ccc(Cl)cn2)CC1CCO (centres undefined),26.8% (active)
23,CCc1ccc(NC(=O)C2CCN(S(=O)(=O)c3ccc4[nH]c(=O)ccc4c3)CC2)cc1,0.08% (inactive)

row,Structure (SMILES),fluorescence artifact activation
1,CN(C)CCNC(=O)c1c(CSc2ccc(Cl)cc2)noc1C(=O)NCc1ccccc1,0.05% (inactive)
2,CC1(OC(=O)CCc2ccccc2)C(=O)C=C2C=C(c3ccc(C#N)cc3)N(C3CCCC3)C=C2C1=O (centres undefined),-0.06% (inactive)
3,NC(=O)c1cc2ccc(O)cc2oc1=NCc1ccccc1,0.04% (inactive)
4,O=C(CC1SC(N2CCCCC2)=NC1=O)Nc1ccc(C(=O)NCc2ccccc2)cc1 (centres undefined),3.4% (inactive)
5,Cc1cccc(/C=C2/SC(=O)N(Cc3ccccc3)C2=O)n1,15.4% (active)
6,O=C1c2ccccc2C(=O)N1c1ccc(Cc2ccncc2)cc1,5.28% (inactive)
7,COC(=O)C1CSc2[nH]c(=O)sc2C1c1ccccc1 (centres undefined),0.07% (inactive)
8,C=CCN1C(=O)c2cccc3c(N4CCCCC4)ccc(c23)C1=O,2.88% (inactive)
9,CC(C)CC1=NN2C(=N)/C(=C\c3coc4ccccc4c3=O)C(=O)N=C2S1,2.69% (inactive)
10,Cc1cc(S(=O)(=O)Nc2c(C)nn(C)c2C)c(Cl)cc1Cl,0.08% (inactive)
11,COc1cccc(N=C2NC(=O)/C(=C/c3cc([N+](=O)[O-])ccc3O)S2)c1,0.01% (inactive)
12,CCC1(c2ccccc2)NC(=O)N(CC(=O)Nc2ccc(OC)nc2)C1=O (centres undefined),-0.05% (inactive)
13,CN1CCN(S(=O)(=O)c2cccc(C(=O)Oc3cccc(Br)c3)c2)CC1,0.74% (inactive)
14,CCN(C(=O)CN1CCCc2cc(C)ccc21)c1c(N)n(Cc2ccccc2)c(=O)[nH]c1=O,0.2% (inactive)
15,Cc1cccc(OCc2nn[nH]n2)c1C,1.02% (inactive)
16,CC(=O)C1=C(C)N(CC2CC2)C(=O)N[C@H]1c1ccc(Br)cc1,36.6% (active)
17,COc1ccc(Cc2n[nH]c(=O)c3ccccc23)cc1OC,0.32% (inactive)
18,CC(/C=N/Nc1ccc2nncn2n1)=C\c1ccccc1,12.9% (active)
19,COc1cccc2c1C(=O)c1c(O)c3c(c(O)c1C2=O)C[C@](O)(C(C)=O)C[C@H]3O[C@@H]1C[C@@H](N)[C@@H](O)[C@@H](C)O1,-0.05% (inactive)
20,CCOc1c2ccc(C(=O)NCc3ccc(C)cc3)cc2nn1CCOC,0.08% (inactive)
21,CCCCCCn1c(=O)[nH]c2nc3cc(N)c(C)cc3nc2c1=O,45.6% (active)
22,Cc1c2ccccc2nc2c(F)c(N(C)C)c(F)c(F)c12,0.16% (inactive)
23,CCNC(=S)N/N=C/c1sc(N2CCCCC2)nc1-c1cccs1,0.09% (inactive)

row,Structure (SMILES),fluorescence artifact activation
1,OCCN(CCO)c1nc(N2CCCCC2)c2nc(N(CCO)CCO)nc(N3CCCCC3)c2n1,11.3% (inactive)
2,Cc1cc(NC(=O)/C(C#N)=C\c2ccc(-c3ccc(SC(F)F)cc3)o2)n(-c2ccccc2)n1,136% (active)
3,O=C(Cc1c(F)cccc1Cl)Nc1nccs1,0.01% (inactive)
4,CCN1CC=C2C(C1)C(c1ccc(Cl)s1)C(C#N)=C(N)C2(C#N)C#N (centres undefined),2.16% (inactive)
5,COc1ccc(-c2cc3ncc(-c4ccccc4)c(N)n3n2)cc1,1.7% (inactive)
6,CN(C)NC(=S)Nc1ccc(S(=O)(=O)N2CCCCC2)cc1,2.09% (inactive)
7,COC(=O)CNC(=O)COC(=O)c1cc(F)c(F)cc1Cl,0.55% (inactive)
8,CC(C)(C)c1ccc(C(=O)N/C(=C\c2cccs2)C(=O)NCc2ccco2)cc1,0.07% (inactive)
9,Cc1ccnc2nc(C(=O)OCC(=O)NCCc3ccccc3)nn12,7.51% (inactive)
10,CC(C)N1CC=C2C(C#N)=C(N)C(C#N)(C#N)C(c3ccccc3)C2C1 (centres undefined),0.48% (inactive)
11,COc1ccc(/C=N/N=C2/CC(C)(C)Cc3n[nH]c(=O)cc32)cc1,357% (active)
12,Cc1cc(/C=N/NC(N)=S)c(O)c(/C=N/NC(N)=S)c1,181% (active)
13,CCN(CC)c1ccc(/C=C2\C(=O)c3ccc(C(=O)O)cc3C2=O)cc1,8.82% (inactive)
14,CCOP(=O)(OCC)/C(=N/OC(=O)c1ccc(OC)cc1)C(N)=O,0.15% (inactive)
15,CCN(CC)C(=O)Cn1c(C)c(/C=C/c2cc[n+](C)cc2)c2ccccc21,0.06% (inactive)
16,CC1CC1c1ccc(/C=C(\C#N)C(=O)Nc2cccc(Cl)c2Cl)o1 (centres undefined),4% (inactive)
17,O=C(NCc1ccccc1Cl)c1ccc2nc[nH]c2c1,-0.08% (inactive)
18,COc1ccc2nc3ccccc3nc2c1NC(=O)c1ccc(Cl)cc1Cl,0.06% (inactive)
19,Cc1noc(C)c1C(=O)Nc1nc2ccccc2s1,38.5% (active)
20,O=C(NN=Cc1c(O)ccc2ccccc12)c1ccncc1,-0.04% (inactive)
21,COc1ccc(C(Nc2ccc(S(=O)(=O)NCC3CCCO3)cc2)C(=O)NC(C)(C)C)cc1OC (centres undefined),0.01% (inactive)
22,N=C1/C(=C\c2coc3ccccc3c2=O)C(=O)N=C2SC(c3ccncc3)=NN12,7.67% (inactive)
23,CCN1/C(=C2\SC(=S)N(Cc3ccccc3)C2=O)Sc2ccccc21,0.08% (inactive)

row,Structure (SMILES),fluorescence artifact activation
1,COc1cc(/C=C(\C#N)c2nc3ccccc3o2)ccc1O,0.62% (inactive)
2,O=C(Cn1cc(/C=N/NC(=O)c2cccc3ccccc23)c2ccccc21)Nc1ccc(F)cc1,19.7% (active)
3,Cc1[nH]c2ccccc2c1/C=C/c1cc[n+](C)cc1,3% (inactive)
4,COCCN1C(=O)N[C@@H](c2cccc(C(F)(F)F)c2)C(C(=O)OC)=C1C,13.5% (active)
5,Cn1c(=O)c2cc(NCc3ccccc3)nnc2n(C)c1=O,0.34% (inactive)
6,O=C1c2cccc3cc([N+](=O)[O-])cc(c23)C(=O)N1CCN1CCCC1,0.08% (inactive)
7,CCN1C(=O)/C(=C\C=C2/C=CC=CN2CC)SC1=S,104% (active)
8,COCCCn1c(=O)/c(=C\c2ccccc2OC(C)C)s/c1=C(/C#N)C(=O)Nc1ccc(C(=O)O)cc1,0.05% (inactive)
9,COc1ccc(CN(Cc2cccn2C)S(=O)(=O)c2ccccc2)cc1,0.19% (inactive)
10,CC(C)=CCC/C(C)=C/Cc1c(O)ccc(C(=O)/C=C/c2ccc(O)cc2)c1O,177% (active)
11,COc1ccc(CCNC(=O)COC(=O)c2cc(=O)[nH]c3ccccc23)cc1,15.4% (active)
12,COc1ccc(/C=C/C(=O)c2nc3ccccc3n2CC(=O)c2ccc(OC)cc2)cc1,-0.1% (inactive)
13,CCCC(=O)Nc1ccc(-c2cnc(-c3ccc(NC(=O)CCC)cc3)nc2)cc1,0.08% (inactive)
14,O=C(NCC(=O)N(CC1CCCO1)C1(C(=O)NC2CCCCC2)CCCCC1)c1ccccc1 (centres undefined),-0.09% (inactive)
15,COc1cccc(/C=C(/C#N)c2nc3ccccc3[nH]2)c1OC(C)C(=O)O (centres undefined),0.54% (inactive)
16,CCOC(=O)C1=C(C)NC(=O)/C1=C\N(C)C,0.04% (inactive)
17,COc1ccccc1NS(=O)(=O)c1cc(NC(=O)c2cc3ccccc3oc2=O)ccc1C,16.8% (active)
18,CCC(C)NC(=O)C1CC(=O)N(CCc2ccc(F)cc2)C1 (centres undefined),111% (active)
19,CC1(c2ccc(OC(F)F)cc2)NC(=O)N(CC(=O)Nc2ccc(F)cc2)C1=O (centres undefined),0% (inactive)
20,O=C(Cn1c(=O)c(=O)n(Cc2ccccc2)c2ccc(Cl)cc21)Nc1ccc(F)cc1F,0.95% (inactive)
